Tests used:
[1] = target: T1, Methylcytosine dioxygenase TET1 (Homo sapiens, UniProt Q8NFU7); assay: Inhibition of N-terminal 3xFlag-tagged recombinant human TET1 catalytic domain (E1418 to V2136 residues) expressed in baculovirus infected Sf9 cells using 5-methylcytosine as substrate preincubated for 10 mins followed by substrate and DNA-cofactor addition measured after 30 mins by Alphascreen assay; details: read-out: pIC50 (converted)
Outline: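 TET1 catalytic domain (E1418–V2136, Sf9 baculovirus) at 2 nM was preincubated 10 min with inhibitor (1% DMSO) in HEPES 50 mM pH 7.3, 150 mM NaCl, 0.1% BSA, 0.01% Tween-20. Reaction was started with ascorbate 200 µM, Fe(II) 20 µM, 2OG 20 µM and 5mC ssDNA 10 nM, run 30 min, then EDTA-quenched. Anti-5hmC antibody with AlphaScreen beads, 45–60 min, luminescence read. Three independent replicates.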

[2] = target: Methylcytosine dioxygenase TET1 (Mus musculus, UniProt Q3URK3); assay: Inhibition of recombinant mouse TET1 catalytic domain (E1367 to V2039 residues) expressed in baculovirus expression system using 5-methylcytosine as substrate preincubated for 10 mins followed by substrate and DNA-cofactor addition measured after 9 mins by Alphascreen assay
Outline: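 Murine Tet1 catalytic domain (E1367–V2039, High Five baculovirus) at 2 nM was preincubated 10 min with inhibitor (1% DMSO) in HEPES 50 mM pH 7.3, NaCl 150 mM, BSA 0.1%, Tween-20 0.01%. Ascorbate 200 µM, Fe(II) 20 µM, 2OG 20 µM and 5mC ssDNA 10 nM were added; reaction ran 9 min, then EDTA-quenched. AlphaScreen anti-5hmC detection by luminescence.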

[3] = target: T1, Methylcytosine dioxygenase TET1; assay: Inhibition of FLAG-tagged human TET1 catalytic domain (E1418 to V2136 residues) expressed in doxycycline induced human U2OS cells incubated for 24 hrs by immunofluorescence assay; type: cell-based
Outline: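 U2OS cells stably carrying dox-inducible FLAG-tagged TET1 catalytic domain (E1418–V2136), 5,000/well, seeded 4 h at 37 °C in DMEM with Tet-approved 10% FBS, pen/strep and L-glutamine. Doxycycline 1 µg/mL induction plus compound dosing (1% DMSO final) for 24 h. After fixation, cells were co-stained with anti-5hmC and anti-FLAG antibodies plus DAPI, then imaged. Read-out was mean 5hmC fluorescence in FLAG-positive cells.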

[4] = tested on: Methylcytosine dioxygenase TET2 (Homo sapiens), Q6N021 [UNDEFINED MUTATION]; details: time 20.0 min
[5] = target: T2, Methylcytosine dioxygenase TET2 (Homo sapiens, UniProt Q6N021); assay: (§1) Inhibition of N-terminal His-tagged recombinant human TET2 catalytic domain LCIdel mutant (D1129 to G1936 residues with Y1481 to N1843 replaced by 3 x GGGGS linker) expressed in Escherichia coli BL21 (DE3) using 5-methylcytosine as substrate preincubated for 10 mins followed by substrate and DNA-cofactor addition measured after 10 mins by Alphascreen assay
[6] = target: T2, Methylcytosine dioxygenase TET2; assay: as §1, with “after 12” for “after 10”, “by SPE-MS analysis” for “by Alphascreen assay”
[7] = target: Methylcytosine dioxygenase TET3 (Homo sapiens, UniProt O43151); assay: Inhibition of recombinant human TET3 catalytic domain (E824 to I1795 residues) expressed in baculovirus infected Sf9 cells using 5-methylcytosine as substrate preincubated for 10 mins followed by substrate and DNA-cofactor addition measured after 10 mins by Alphascreen assay; details: read-out: pIC50 (converted)
Homo sapiens = organism: Homo sapiens; assay: Selectivity ratio of pIC50 for inhibition of N-terminal 3xFlag-tagged recombinant human TET1 catalytic domain (E1418 to V2136 residues) expressed in baculovirus infected Sf9 cells to pIC50 for inhibition of N-terminal His-tagged recombinant human TET2 catalytic domain LCIdel mutant (D1129 to G1936 residues with Y1481 to N1843 replaced by 3 x GGGGS linker) expressed in Escherichia coli BL21 (DE3)

T1 sequence (Q8NFU7 whole entry, the tested form may be a part): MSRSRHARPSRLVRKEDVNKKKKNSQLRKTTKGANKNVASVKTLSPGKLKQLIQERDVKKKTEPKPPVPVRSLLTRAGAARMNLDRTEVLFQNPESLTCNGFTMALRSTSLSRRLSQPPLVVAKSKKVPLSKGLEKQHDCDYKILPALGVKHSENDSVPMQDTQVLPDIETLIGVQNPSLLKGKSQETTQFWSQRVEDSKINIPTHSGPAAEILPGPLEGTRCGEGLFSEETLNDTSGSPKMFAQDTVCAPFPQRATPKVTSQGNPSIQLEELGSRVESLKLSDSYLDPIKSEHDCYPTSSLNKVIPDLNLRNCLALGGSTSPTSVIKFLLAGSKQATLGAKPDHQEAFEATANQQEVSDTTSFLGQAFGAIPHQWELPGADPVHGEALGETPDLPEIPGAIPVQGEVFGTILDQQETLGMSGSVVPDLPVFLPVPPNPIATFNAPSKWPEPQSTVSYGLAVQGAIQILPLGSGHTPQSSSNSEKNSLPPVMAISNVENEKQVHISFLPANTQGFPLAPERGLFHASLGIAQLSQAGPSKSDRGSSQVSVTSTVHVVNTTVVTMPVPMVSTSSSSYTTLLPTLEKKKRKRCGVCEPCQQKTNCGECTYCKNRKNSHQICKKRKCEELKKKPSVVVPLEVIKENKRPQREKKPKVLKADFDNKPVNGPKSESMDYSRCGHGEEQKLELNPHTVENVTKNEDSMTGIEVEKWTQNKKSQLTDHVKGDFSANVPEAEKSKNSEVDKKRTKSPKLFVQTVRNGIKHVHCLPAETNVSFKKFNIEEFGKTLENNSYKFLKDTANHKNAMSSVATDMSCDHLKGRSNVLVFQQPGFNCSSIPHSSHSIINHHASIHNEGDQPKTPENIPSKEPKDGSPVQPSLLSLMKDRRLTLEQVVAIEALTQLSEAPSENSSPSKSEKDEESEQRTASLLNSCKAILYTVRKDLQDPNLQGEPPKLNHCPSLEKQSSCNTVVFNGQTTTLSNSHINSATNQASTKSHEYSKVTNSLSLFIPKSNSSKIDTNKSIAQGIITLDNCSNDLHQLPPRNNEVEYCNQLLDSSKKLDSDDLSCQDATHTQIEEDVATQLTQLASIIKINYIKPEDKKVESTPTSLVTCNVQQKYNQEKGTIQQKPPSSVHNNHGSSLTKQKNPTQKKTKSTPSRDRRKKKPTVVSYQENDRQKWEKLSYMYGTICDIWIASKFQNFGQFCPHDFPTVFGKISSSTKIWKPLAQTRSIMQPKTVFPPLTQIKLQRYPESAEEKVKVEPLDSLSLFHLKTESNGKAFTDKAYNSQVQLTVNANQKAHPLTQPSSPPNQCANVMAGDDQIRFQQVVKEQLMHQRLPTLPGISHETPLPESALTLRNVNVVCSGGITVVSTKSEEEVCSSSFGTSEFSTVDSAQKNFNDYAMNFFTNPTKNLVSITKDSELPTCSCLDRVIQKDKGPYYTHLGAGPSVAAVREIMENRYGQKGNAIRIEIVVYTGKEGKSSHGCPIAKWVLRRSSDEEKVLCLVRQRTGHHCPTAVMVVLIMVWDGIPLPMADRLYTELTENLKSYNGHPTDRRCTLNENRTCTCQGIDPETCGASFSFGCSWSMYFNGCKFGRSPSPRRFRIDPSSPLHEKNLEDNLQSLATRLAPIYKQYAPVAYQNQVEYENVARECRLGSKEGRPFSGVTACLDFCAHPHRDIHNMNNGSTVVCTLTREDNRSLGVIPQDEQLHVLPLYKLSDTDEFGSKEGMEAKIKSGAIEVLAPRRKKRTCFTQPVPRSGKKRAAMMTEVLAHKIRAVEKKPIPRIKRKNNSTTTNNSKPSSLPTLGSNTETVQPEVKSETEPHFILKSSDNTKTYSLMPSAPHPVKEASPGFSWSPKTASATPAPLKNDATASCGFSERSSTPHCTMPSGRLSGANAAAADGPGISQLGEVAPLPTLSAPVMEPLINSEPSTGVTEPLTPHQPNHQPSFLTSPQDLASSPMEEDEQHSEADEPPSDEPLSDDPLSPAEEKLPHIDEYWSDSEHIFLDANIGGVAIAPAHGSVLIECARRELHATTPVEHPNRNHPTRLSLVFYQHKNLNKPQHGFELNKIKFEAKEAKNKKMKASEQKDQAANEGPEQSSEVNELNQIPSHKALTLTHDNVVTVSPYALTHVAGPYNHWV

IC50 [3]	SMILES	IC50 [1]	IC50 [2]	deltapIC50 [4]	pIC50 [5]	pIC50 [6]	IC50 [7]	Ratio pIC50 (Homo sapiens)
22 µM	O=C(O)c1ccc(O)c2ncccc12	0.562 µM	0.427 µM	0.07				
	CC[C@H](C)[C@@H]1NC(=O)[C@H](CC(C)C)NC(=O)[C@H](Cc2c[nH]c3ccccc23)NC(=O)[C@H](Cc2c[nH]c3ccccc23)NC(=O)[C@H]([C@@H](C)O)NC(=O)[C@H](Cc2ccc(O)cc2)NC(=O)[C@H](CC(C)C)NC(=O)[C@H](C)NC(=O)[C@H](Cc2ccc(O)cc2)NC(=O)[C@H](CCC(=O)O)NC(=O)[C@H](CCCNC(=N)N)NC(=O)[C@@H](Cc2ccc(O)cc2)NC(=O)CSC[C@@H](C(N)=O)NC(=O)[C@H](CCC(N)=O)NC1=O	0.204 µM	45.7 µM	1.22	4.38	5.6	49 µM	12

Source: ChEMBL document CHEMBL5523688, “Selective targeting of human TET1 by cyclic peptide inhibitors: Insights from biochemical profiling” (Bioorg Med Chem, 2024)
